From ChEMBL document CHEMBL2062515, “Synthesis and evaluation of novel radioligands for positron emission tomography imaging of metabotropic glutamate receptor subtype 1 (mGluR1) in rodent brain” (J Med Chem, 2012)

Legend:
Kidney [1] = test: Biodistribution in mouse kidney at 4.8 MBq/140 uL, iv after 1 min by gamma counting; type: ADME, organism-based; conditions: in vivo
Procedure, shortened: (§1)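 Mice received the radioligand in saline by tail vein (4.8 MBq/140 μL, 40 pmol). Four mice per time point were killed by cervical dislocation at 1, 5, 15, 30 and 60 min. Tissues were removed quickly and counted in an autogamma counter. Data are decay-corrected % injected dose per gram of wet tissue, mean ± SE, n = 4.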

Heart [2] = test: Biodistribution in mouse heart at 4.8 MBq/140 uL, iv after 5 mins by gamma counting; type: ADME, organism-based; conditions: in vivo; procedure, shortened: as §1
Spleen [3] = test: Biodistribution in mouse spleen at 4.8 MBq/140 uL, iv after 5 mins by gamma counting; type: ADME, organism-based; conditions: in vivo
Procedure, shortened: (§2)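 [¹¹C]radioligand in saline (4.8 MBq/140 μL, 40 pmol) injected via tail vein; four mice per time point killed by cervical dislocation at 1, 5, 15, 30, 60 min. Tissues (small intestine including contents) removed, counted in autogamma counter, decay-corrected, expressed as % injected dose per gram wet tissue; mean SE, n = 4.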

Blood = test: Biodistribution in mouse blood at 4.8 MBq/140 uL, iv after 15 mins by gamma counting; type: ADME, organism-based; conditions: in vivo, 0.25 h; procedure, shortened: as §1
Heart [4] = test: Biodistribution in mouse heart at 4.8 MBq/140 uL, iv after 15 mins by gamma counting; type: ADME, organism-based; conditions: in vivo, 0.25 h; procedure, shortened: as §1
Lung [5] = test: Biodistribution in mouse lung at 4.8 MBq/140 uL, iv after 15 mins by gamma counting; type: ADME, organism-based; conditions: in vivo, 0.25 h; procedure, shortened: as §1
Spleen [6] = test: Biodistribution in mouse spleen at 4.8 MBq/140 uL, iv after 15 mins by gamma counting; type: ADME, organism-based; conditions: in vivo, 0.25 h; procedure, shortened: as §2
Kidney [7] = test: Biodistribution in mouse kidney at 4.8 MBq/140 uL, iv after 15 mins by gamma counting; type: ADME, organism-based; conditions: in vivo, 0.25 h; procedure, shortened: as §1
Mus musculus = test: Biodistribution in mouse testis at 4.8 MBq/140 uL, iv after 15 mins by gamma counting; type: ADME, organism-based; conditions: in vivo, 0.25 h; procedure, shortened: as §2
Lung [8] = test: Biodistribution in mouse lung at 4.8 MBq/140 uL, iv after 30 mins by gamma counting; type: ADME, organism-based; conditions: in vivo, 0.5 h; procedure, shortened: as §1
Liver [9] = test: Biodistribution in mouse liver at 4.8 MBq/140 uL, iv after 30 mins by gamma counting; type: ADME, organism-based; conditions: in vivo, 0.5 h; procedure, shortened: as §1
Brain = test: Biodistribution in mouse brain at 4.8 MBq/140 uL, iv after 30 mins by gamma counting; type: ADME, organism-based; conditions: in vivo, 0.5 h; procedure, shortened: as §1
Heart [10] = test: Biodistribution in mouse heart at 4.8 MBq/140 uL, iv after 60 mins by gamma counting; type: ADME, organism-based; conditions: in vivo, 1 h; procedure, shortened: as §1
Liver [11] = test: Biodistribution in mouse liver at 4.8 MBq/140 uL, iv after 60 mins by gamma counting; type: ADME, organism-based; conditions: in vivo, 1 h; procedure, shortened: as §1
Cerebellum [12] = test: Drug uptake in Sprague-Dawley rat cerebellum at 16 MBq administered as bolus infusion after 90 mins by PET analysis; type: ADME, organism-based; conditions: in vivo, iv, 1.5 h
Striatum [13] = test: Drug uptake in Sprague-Dawley rat striatum at 16 MBq administered as bolus infusion after 90 mins by PET analysis; type: ADME, organism-based; conditions: in vivo, iv, 1.5 h
Cerebellum [14] = test: Drug uptake in Sprague-Dawley rat cerebellum at 17 MBq administered as bolus infusion after 45 mins post injection by PET analysis relative to control in presence of N-[4-[6-(isopropylamino)pyrimidin-4-yl]-1,3-thiazol-2-yl]-4-methoxy-N-methylbenzamide; type: ADME, organism-based; conditions: in vivo, iv, 0.75 h
Thalamus [15] = test: Drug uptake in Sprague-Dawley rat thalamus at 17 MBq administered as bolus infusion by PET analysis in presence of N-[4-[6-(isopropylamino)pyrimidin-4-yl]-1,3-thiazol-2-yl]-4-methoxy-N-methylbenzamide; type: ADME, organism-based; conditions: in vivo, iv
Striatum [16] = test: Drug uptake in Sprague-Dawley rat striatum at 17 MBq administered as bolus infusion by PET analysis in presence of N-[4-[6-(isopropylamino)pyrimidin-4-yl]-1,3-thiazol-2-yl]-4-methoxy-N-methylbenzamide; type: ADME, organism-based; conditions: in vivo, iv
Striatum [17] = test: Drug uptake in Sprague-Dawley rat striatum at 17 MBq administered as bolus infusion by PET analysis in presence of JNJ16259685; type: ADME, organism-based; conditions: in vivo, iv
Cerebellum [18] = test: Drug uptake in wild type mouse cerebellum at 17 MBq, iv up to 60 mins by PET analysis; type: ADME, organism-based; conditions: in vivo, 1 h
Thalamus [19] = test: Drug uptake in wild type mouse thalamus at 17 MBq, iv up to 60 mins by PET analysis; type: ADME, organism-based; conditions: in vivo, 1 h
Plasma = test: Metabolic stability in Sprague-Dawley rat plasma assessed as compound remaining after 90 mins; type: ADME, cell-free; conditions: 1.5 h
[20] = Ratio of drug uptake in cerebellum to pons of Sprague-Dawley rat at 16 MBq administered as bolus infusion; conditions: in vivo, iv

- Drug uptake (Kidney [1]): 8.67 % ID/g
- Drug uptake (Heart [2]): 2.09 % ID/g
- Drug uptake (Spleen [3]): 1.96 % ID/g
- Drug uptake (Blood): 0.96 % ID/g
- Drug uptake (Heart [4]): 1.19 % ID/g
- Drug uptake (Lung [5]): 1.91 % ID/g
- Drug uptake (Spleen [6]): 1.98 % ID/g
- Drug uptake (Kidney [7]): 3.78 % ID/g
- Drug uptake (Mus musculus): 0.54 % ID/g
- Drug uptake (Lung [8]): 1.92 % ID/g
- Drug uptake (Liver [9]): 4.68 % ID/g
- Drug uptake (Brain): 2.38 % ID/g
- Drug uptake (Heart [10]): 0.81 % ID/g
- Drug uptake (Liver [11]): 3.97 % ID/g
- Drug uptake (Cerebellum [12]): 90%
- Drug uptake (Striatum [13]): 80%
- Drug uptake (Cerebellum [14]): Active
- Drug uptake (Thalamus [15]): Not Active
- Drug uptake (Striatum [16]): Not Active
- Drug uptake (Striatum [17]): Not Active
- Drug uptake (Cerebellum [18]): Active
- Drug uptake (Thalamus [19]): Active
- Stability (Plasma): Unstable
- Ratio [20]: 6.98
SMILES: CC(C)Nc1cc(-c2csc(N(C)C(=O)c3ccc(O[11CH3])cc3)n2)ncn1
